From ChEMBL document CHEMBL2424625, “Synthesis and structure-activity relationships of novel indazolyl glucocorticoid receptor partial agonists” (Bioorg Med Chem Lett, 2013)
Active and inactive are the calls of the source. No cut-off for these calls is given here.

How the values were obtained:
[1] = biological target: T1, Mineralocorticoid receptor (Homo sapiens, UniProt P08235); test: Agonist activity at mineralocorticoid receptor in human A549 cells by fluorescence assay; assay type: cell-based
T1 sequence (P08235 whole entry): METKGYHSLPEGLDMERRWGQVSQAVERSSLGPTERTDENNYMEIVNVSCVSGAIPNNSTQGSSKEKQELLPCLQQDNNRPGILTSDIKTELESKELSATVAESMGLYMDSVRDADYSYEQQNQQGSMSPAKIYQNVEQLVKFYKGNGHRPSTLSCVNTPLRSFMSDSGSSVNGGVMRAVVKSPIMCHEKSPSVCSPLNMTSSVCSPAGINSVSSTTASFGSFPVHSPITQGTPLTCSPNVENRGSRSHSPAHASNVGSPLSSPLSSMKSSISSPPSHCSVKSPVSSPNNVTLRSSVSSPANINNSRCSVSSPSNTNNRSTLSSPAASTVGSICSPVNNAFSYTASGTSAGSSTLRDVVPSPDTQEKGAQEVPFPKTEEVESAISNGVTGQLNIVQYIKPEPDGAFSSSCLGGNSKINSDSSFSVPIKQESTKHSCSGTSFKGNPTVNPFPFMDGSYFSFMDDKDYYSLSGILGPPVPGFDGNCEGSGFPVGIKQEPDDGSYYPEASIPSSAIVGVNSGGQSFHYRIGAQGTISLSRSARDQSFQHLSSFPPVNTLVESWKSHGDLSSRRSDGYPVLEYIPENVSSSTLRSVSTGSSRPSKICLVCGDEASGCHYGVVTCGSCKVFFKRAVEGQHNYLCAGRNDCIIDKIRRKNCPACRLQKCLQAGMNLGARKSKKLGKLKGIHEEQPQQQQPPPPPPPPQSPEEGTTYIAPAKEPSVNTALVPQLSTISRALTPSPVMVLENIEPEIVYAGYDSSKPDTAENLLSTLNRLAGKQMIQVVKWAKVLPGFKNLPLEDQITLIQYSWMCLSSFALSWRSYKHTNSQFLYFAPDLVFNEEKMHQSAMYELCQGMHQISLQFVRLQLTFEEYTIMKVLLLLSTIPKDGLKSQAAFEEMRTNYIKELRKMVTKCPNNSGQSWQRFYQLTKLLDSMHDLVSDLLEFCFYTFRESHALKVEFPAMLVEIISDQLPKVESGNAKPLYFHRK
Outline: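 A549 cells were run in MR agonist mode with aldosterone as positive control. EC50 was reported with % maximal efficacy, as means of duplicate experiments.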

Androgen receptor = biological target: T2, Androgen receptor (Homo sapiens, UniProt P10275); test: Binding affinity to androgen receptor (unknown origin) by fluorescence assay
T2 sequence (P10275 whole entry): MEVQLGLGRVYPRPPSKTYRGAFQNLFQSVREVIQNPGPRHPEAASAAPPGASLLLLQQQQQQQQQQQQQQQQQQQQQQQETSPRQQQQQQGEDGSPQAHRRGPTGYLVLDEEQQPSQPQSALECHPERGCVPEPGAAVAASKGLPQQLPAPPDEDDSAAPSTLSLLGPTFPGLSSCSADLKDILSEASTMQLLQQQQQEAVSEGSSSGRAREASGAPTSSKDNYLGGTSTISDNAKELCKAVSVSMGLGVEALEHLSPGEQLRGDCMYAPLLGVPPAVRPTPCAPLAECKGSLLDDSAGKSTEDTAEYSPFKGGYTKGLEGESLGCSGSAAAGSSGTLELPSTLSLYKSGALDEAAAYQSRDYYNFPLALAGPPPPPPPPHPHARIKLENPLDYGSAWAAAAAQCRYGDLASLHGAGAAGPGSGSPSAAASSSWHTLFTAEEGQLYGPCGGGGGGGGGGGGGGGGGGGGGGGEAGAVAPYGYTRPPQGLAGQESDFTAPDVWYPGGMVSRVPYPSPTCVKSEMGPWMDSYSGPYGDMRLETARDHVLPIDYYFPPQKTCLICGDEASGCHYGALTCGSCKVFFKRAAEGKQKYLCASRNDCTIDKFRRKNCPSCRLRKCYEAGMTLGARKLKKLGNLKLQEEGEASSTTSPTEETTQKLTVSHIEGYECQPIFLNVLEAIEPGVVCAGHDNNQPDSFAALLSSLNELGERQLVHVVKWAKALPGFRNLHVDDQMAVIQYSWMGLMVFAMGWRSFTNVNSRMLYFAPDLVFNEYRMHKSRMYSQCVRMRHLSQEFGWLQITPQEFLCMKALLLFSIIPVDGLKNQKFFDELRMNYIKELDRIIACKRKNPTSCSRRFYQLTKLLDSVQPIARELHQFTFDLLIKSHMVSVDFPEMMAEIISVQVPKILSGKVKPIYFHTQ
Outline: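 Fluorescence polarization competition between test compound and a fluorescently labeled ligand for binding to full-length receptor or its ligand binding domain. IC50 was fit to the signal by four-parameter logistic equation. Ki = IC50/(1 + ligand concentration/Kd) (Cheng–Prusoff).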

[2] = biological target: T3, Glucocorticoid receptor (Homo sapiens) (UniProt P04150); test: Transactivation activity at glucocorticoid receptor ligand binding domain (unknown origin) expressed in human Hela cells co-expressing GAL4 DNA binding domain assessed as NP-1-stimulated GRE activation by luciferase reporter gene assay relative to dexamethasone; assay type: cell-based
T3 sequence (whole entry): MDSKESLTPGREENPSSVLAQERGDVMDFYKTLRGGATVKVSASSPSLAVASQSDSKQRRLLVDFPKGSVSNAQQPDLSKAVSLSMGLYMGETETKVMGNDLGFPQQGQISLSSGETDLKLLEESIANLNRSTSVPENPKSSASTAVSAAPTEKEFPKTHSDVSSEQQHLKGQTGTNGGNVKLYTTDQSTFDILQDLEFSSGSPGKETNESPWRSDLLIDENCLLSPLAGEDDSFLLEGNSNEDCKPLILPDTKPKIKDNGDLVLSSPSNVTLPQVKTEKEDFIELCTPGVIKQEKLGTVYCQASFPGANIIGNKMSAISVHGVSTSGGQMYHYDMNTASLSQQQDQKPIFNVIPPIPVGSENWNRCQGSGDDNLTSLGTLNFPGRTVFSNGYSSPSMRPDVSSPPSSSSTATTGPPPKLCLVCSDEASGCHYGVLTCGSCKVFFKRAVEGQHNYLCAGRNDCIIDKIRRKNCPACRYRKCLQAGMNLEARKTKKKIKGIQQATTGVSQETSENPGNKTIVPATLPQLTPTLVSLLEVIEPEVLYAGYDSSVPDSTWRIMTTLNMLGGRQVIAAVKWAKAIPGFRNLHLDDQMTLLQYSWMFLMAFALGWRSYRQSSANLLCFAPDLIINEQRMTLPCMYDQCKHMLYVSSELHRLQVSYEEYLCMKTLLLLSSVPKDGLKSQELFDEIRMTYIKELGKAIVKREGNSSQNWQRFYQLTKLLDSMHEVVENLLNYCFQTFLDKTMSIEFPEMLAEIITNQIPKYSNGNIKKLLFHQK
Outline: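 HeLa line (NP-1) stably transfected with a GR-LBD chimera cloned into a GAL4 luciferase reporter was run in agonist mode. Direct GR-LBD activation was read as increased luciferase activity. […] Values are means of two or more experiments in triplicate.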

[3] = biological target: T3, Glucocorticoid receptor (Homo sapiens); test: Partial agonist activity at glucocorticoid receptor (unknown origin) by fluorescence assay

| SMILES | IC50 [1] [µM] | Ki (Androgen receptor) [µM] | Efficacy [2] [%] | Activity [3] |
| --- | --- | --- | --- | --- |
| CC(C)(C)NC(=O)NCC(C)(C)[C@@H](c1ccccc1)c1ccc2c(cnn2-c2ccc(F)cc2)c1 | > 5 | > 5 | 12 | Active |
| CC(C)(CNC(=O)CC(F)(F)F)[C@@H](c1ccccc1)c1ccc2c(cnn2-c2ccc(F)cc2)c1 | > 5 | > 5 | 65 | – |
| CC(C)(CNS(=O)(=O)CC(F)(F)F)[C@@H](c1ccccc1)c1ccc2c(cnn2-c2ccc(F)cc2)c1 | > 5 | > 5 | 24 | Active |
